Holding throughout (format): functional, cell-based
One test concerns A549. The test is described as follows: Antiproliferative activity against human A549 cells assessed as reduction in cell viability incubated for 48 hrs by MTT assay. The conditions noted are these: A549, 48 h. An outline of the steps:
(§1)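 Cells grown in medium with 10% FBS and 1% antibiotic-antimycotic at 37 °C, passaged at 80–90% confluence with 0.25% trypsin/1 mM EDTA. Seeded at 1000–4000 cells/well and grown overnight. Medium was then replaced and compounds added at various concentrations for 48 h. MTT (0.5 mg/mL) was added for 4 h at 37 °C, formazan dissolved in DMSO and absorbance read at 570 nm. IC50 is the 50% inhibitory concentration.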
Background: Formazan colour is commonly taken as a measure of viable cells.

The test system of a further test is DU-145. The test is described as follows: Antiproliferative activity against human DU-145 cells assessed as reduction in cell viability incubated for 48 hrs by MTT assay. The conditions noted are these: DU-145, 48 h. In short, it runs like this: as §1
For a further test, the system named is PC-3. The test is described as follows: Antiproliferative activity against human PC-3 cells assessed as reduction in cell viability incubated for 48 hrs by MTT assay. The conditions noted are these: PC-3, 48 h. In short, it runs like this: as §1

For orientation: IC50 means the point on the concentration scale where inhibition reaches its midpoint. Regarding `COc1ccc(-c2nnc(-c3cn4ccccc4n3)o2)cc1`, the concentration for half-maximal inhibition (IC50) in the test with A549 came out at 11.9 µM; in the test with DU-145, 12.9 µM; in the test with PC-3, 13.4 µM.

Turning to `COc1ccc(-c2nnc(-c3cn4cccc(C)c4n3)o2)cc1`, the half-maximal inhibitory concentration (IC50) in the test on A549 was 12.8 µM; in the test on DU-145, 10.8 µM; with PC-3, 11.8 µM.

Take `COc1cc([C@@H]2c3cc4c(cc3[C@H](O)[C@H]3COC(=O)[C@H]23)OCO4)cc(OC)c1OC` [PODOFILOX]: the IC50 with DU-145 and in the test with PC-3 was 0.06 µM in each case.

In the case of `Cc1cc(Br)c2nc(-c3nnc(-c4ccccc4)o3)cn2c1`, the figures for the IC50 in the test with A549, in the test with DU-145 and in the test with PC-3 were 14.5 µM, 18.9 µM and 17.8 µM, respectively.

With `Cc1cccn2cc(-c3nnc(-c4ccc(N(C)C)cc4)o3)nc12`, the IC50 in the test on A549 stood at 12.3 µM; in the test on DU-145, 10.8 µM; in the test on PC-3, 11.6 µM.

For the compound `Cc1cccn2cc(-c3nnc(-c4ccccc4I)o3)nc12`, the results for the IC50 in the test on A549, in the test on DU-145 and with PC-3 were 33.4 µM, 31.5 µM and 33.5 µM, respectively.

Take `Cc1cc(Br)c2nc(-c3nnc(-c4ccc(Br)cc4)o3)cn2c1`: the half-maximal inhibitory concentration (IC50) with A549 is 23.4 µM; with DU-145 it was 22.3 µM; in the test on PC-3, 24.5 µM.

Consider `Cc1cc(Br)c2nc(-c3nnc(-c4ccc(Cl)cc4)o3)cn2c1`, for which the half-maximal inhibitory concentration (IC50) worked out at 43.5 µM with A549, 46 µM in the test on DU-145 and 42 µM in the test on PC-3.

On to `c1ccc(-c2nnc(-c3cn4ccccc4n3)o2)cc1`, for which the values for the IC50 with A549, in the test with DU-145 and in the test on PC-3 were 23.4 µM, 23.4 µM and 22.2 µM, respectively.

The record behind these values is ChEMBL document CHEMBL4808192, “Synthesis and biological evaluation of novel imidazo[1,2-a]pyridine-oxadiazole hybrids as anti-proliferative agents: Study of microtubule polymerization inhibition and DNA binding” (Bioorg Med Chem, 2021).
